Measurements as given in ChEMBL document CHEMBL1629624, “In vitro and in vivo studies to characterize the clearance mechanism and potential cytochrome P450 interactions of anidulafungin” (Antimicrob Agents Chemother, 2009).

What was measured:
Format in all cases: ADME, organism-based
[1] = Cmax in Sprague-Dawley rat whole blood at 5 mg/kg, iv by liquid scintillation counting; parameters: dose 5 mg/kg, route intravenous; settings: in vivo
Method in brief: (§1)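 Male Sprague-Dawley rats, single i.v. bolus of [14C]drug. Blood by cardiac puncture from three noncannulated rats killed at each time from 0.25 to 168 h; plasma separated from an aliquot. Radioactivity by liquid scintillation counting. Parameters come from a composite profile of mean values, taking 1 g as equal to 1 ml.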

[2] = Drug level in bile-duct cannulated Sprague-Dawley rat assessed as radioactive drug recovery in carcass at 5 mg/kg, iv after 168 hrs by liquid scintillation counting; parameters: dose 5 mg/kg, route intravenous; settings: in vivo
Method in brief: (§2)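 Male Sprague-Dawley rats, single i.v. bolus of [14C]drug. Five bile duct-cannulated rats: bile collected at 0-4, 4-8 and 8-24 h, then every 24 h to 168 h. Three noncannulated rats were killed at 168 h. Urine and feces collected over set intervals; carcass and cage washings taken at sacrifice. Liquid scintillation counting, expressed as percent of dose.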

Plasma [3] = assay: Tmax in Sprague-Dawley rat plasma at 5 mg/kg, iv by liquid scintillation counting; parameters: dose 5 mg/kg, route intravenous; settings: in vivo; method in brief: as §1
Plasma [4] = assay: Cmax in Sprague-Dawley rat plasma at 5 mg/kg, iv by liquid scintillation counting; parameters: dose 5 mg/kg, route intravenous; settings: in vivo; method in brief: as §1
Plasma [5] = assay: Half life in human plasma at 100 uCi, iv by liquid scintillation counting
Method in brief: (§3)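 Nine healthy men, single i.v. infusion of [14C]drug (planned 100 mg/100 μCi, mean delivered 95 μCi) over 100 min. Heparinized blood sampled from 0 to 18 h, then daily through day 10, plus follow-up. Total radioactivity in plasma and whole blood by liquid scintillation counting, reported as mg equivalents. Noncompartmental analysis; values are means (%CV).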

[6] = Tmax in human whole blood at 100 uCi, iv by liquid scintillation counting; settings: in vivo; method in brief: as §3
[7] = Mean residence time in human whole blood at 100 uCi, iv by liquid scintillation counting; settings: in vivo; method in brief: as §3
[8] = Volume of distribution at steady state in human whole blood at 100 uCi, iv by liquid scintillation counting; settings: in vivo
Method in brief: (§4)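 Healthy adult men (n = 9), single i.v. infusion of [14C]drug over 100 min at 1 mg/min. 100 mg/100 μCi was planned; the mean actually given was 88.3 mg and 95 μCi. Heparinized samples drawn from 0 h through day 10 and at follow-up. Total radioactivity in plasma or whole blood counted by liquid scintillation and expressed as mg equivalents. Noncompartmental analysis, given as mean (%CV).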

[9] = Tmax in Sprague-Dawley rat whole blood at 5 mg/kg, iv by liquid scintillation counting; parameters: dose 5 mg/kg, route intravenous; settings: in vivo; method in brief: as §1
[10] = Drug level in bile-duct cannulated Sprague-Dawley rat assessed as radioactive drug recovery in feces at 5 mg/kg, iv after 168 hrs by liquid scintillation counting; parameters: dose 5 mg/kg, route intravenous; settings: in vivo; method in brief: as §2
Plasma [11] = assay: Mean residence time in human plasma at 100 uCi, iv by liquid scintillation counting; settings: in vivo; method in brief: as §3
[12] = Half life in Sprague-Dawley rat whole blood at 5 mg/kg, iv by liquid scintillation counting; parameters: dose 5 mg/kg, route intravenous; settings: in vivo; method in brief: as §1
Plasma [13] = assay: Tmax in human plasma at 100 uCi, iv by liquid scintillation counting; settings: in vivo; method in brief: as §3
Plasma [14] = assay: Cmax in human plasma at 100 uCi, iv by liquid scintillation counting; parameters: route intravenous; settings: in vivo; method in brief: as §3
[15] = Drug level in bile-duct cannulated Sprague-Dawley rat assessed as radioactive drug recovery in bile at 5 mg/kg, iv after 168 hrs by liquid scintillation counting; parameters: dose 5 mg/kg, route intravenous; settings: in vivo; method in brief: as §2
[16] = Clearance in human whole blood at 100 uCi, iv by liquid scintillation counting; settings: in vivo; method in brief: as §3
Plasma [17] = assay: Volume of distribution at steady state in human plasma at 100 uCi, iv by liquid scintillation counting; settings: in vivo; method in brief: as §4
[18] = Drug level in noncannulated Sprague-Dawley rat assessed as radioactive drug recovery in feces at 5 mg/kg, iv after 168 hrs by liquid scintillation counting; parameters: dose 5 mg/kg, route intravenous; settings: in vivo; method in brief: as §2
[19] = Cmax in human whole blood at 100 uCi, iv by liquid scintillation counting; parameters: route intravenous; settings: in vivo; method in brief: as §3
[20] = Volume of distribution at steady state in Sprague-Dawley rat whole blood at 5 mg/kg, iv by liquid scintillation counting; parameters: dose 5 mg/kg, route intravenous; settings: in vivo
Method in brief: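 Male Sprague-Dawley rats, single i.v. bolus of [14C]drug, 5 mg/kg. Blood by cardiac puncture from three non-cannulated rats killed at each time from 0.25 to 168 h. Radioactivity counted by liquid scintillation. Noncompartmental parameters taken from a composite profile of mean values per time point, assuming 1 g blood equals 1 ml.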

Plasma [21] = assay: Volume of distribution at steady state in Sprague-Dawley rat plasma at 5 mg/kg, iv by liquid scintillation counting; parameters: dose 5 mg/kg, route intravenous; settings: in vivo; method in brief: as §1
[22] = Drug level in noncannulated Sprague-Dawley rat assessed as radioactive drug recovery in carcass at 5 mg/kg, iv after 168 hrs by liquid scintillation counting; parameters: dose 5 mg/kg, route intravenous; settings: in vivo; method in brief: as §2
Plasma [23] = assay: Half life in Sprague-Dawley rat plasma at 5 mg/kg, iv by liquid scintillation counting; parameters: dose 5 mg/kg, route intravenous; settings: in vivo; method in brief: as §1
[24] = Drug level in human assessed as radioactive drug recovery in feces at 100 uCi, iv within 216 hrs by liquid scintillation counting; settings: in vivo
Method in brief: (§5)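 Nine healthy men given a single i.v. infusion of [14C]drug. Urine collected predose, at 0-2, 2-4, 4-8 and 8-24 h, then every 24 h to day 10. Feces collected predose and every 24 h to day 10. Radioactivity measured by liquid scintillation counting and totalled as cumulative percent of dose through 216 h.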

Plasma [25] = assay: Clearance in human plasma at 100 uCi, iv by liquid scintillation counting; settings: in vivo; method in brief: as §3
[26] = Drug level in human assessed as radioactive drug recovery in urine at 100 uCi, iv after 216 hrs by liquid scintillation counting; settings: in vivo; method in brief: as §5
[27] = Drug level in human assessed as radioactive drug recovery in feces at 100 uCi, iv after 216 hrs by liquid scintillation counting; settings: in vivo; method in brief: as §5
[28] = Half life in human whole blood at 100 uCi, iv by liquid scintillation counting; method in brief: as §3

CCCCCOc1ccc(-c2ccc(-c3ccc([14C](=O)N[C@H]4C[C@@H](O)[C@@H](O)NC(=O)[C@@H]5[C@@H](O)[C@@H](C)CN5C(=O)[C@H]([C@H](C)O)NC(=O)[C@H]([C@H](O)[C@@H](O)c5ccc(O)cc5)NC(=O)[C@@H]5C[C@@H](O)CN5C(=O)[C@H]([C@H](C)O)NC4=O)cc3)cc2)cc1 [[14C]-ANIDULAFUNGIN]
Cmax [1]: 11.5 ugequiv/ml
Drug uptake [2]: 40.4%
Tmax (Plasma [3]): 0.25 h
Cmax (Plasma [4]): 6.84 ugequiv/ml
t1/2 (Plasma [5]): 119 h
Tmax [6]: 1.75 h
MRT [7]: 174 h
Vdss [8]: 61.6 L
Tmax [9]: 0.25 h
Drug uptake [10]: 17.1%
MRT (Plasma [11]): 162 h
t1/2 [12]: 52.1 h
Tmax (Plasma [13]): 1.78 h
Cmax (Plasma [14]): 3020 ng/mL
Drug uptake [15]: 33.9%
CL [16]: 0.356 L/h
Vdss (Plasma [17]): 57.6 L
Drug uptake [18]: 77.1%
Cmax [19]: 3380 ng/mL
Vdss [20]: 0.696 L/kg
Vdss (Plasma [21]): 1.056 L/kg
Drug uptake [22]: 23.1%
t1/2 (Plasma [23]): 52.9 h
Drug uptake [24]: 10%
CL (Plasma [25]): 0.356 L/h
Drug uptake [26]: 0.56%
Drug uptake [27]: 29.5%
t1/2 [28]: 139 h
